Data taken from ChEMBL document CHEMBL1153922, “Exploration of 4,4-disubstituted pyrrolidine-1,2-dicarboxamides as potent, orally active Factor Xa inhibitors with extended duration of action” (Bioorg Med Chem, 2009).

How the values were obtained:
[1] = Half life in iv dosed dog by cassette studies; format: ADME, organism-based, Canis lupus familiaris; conditions: in vivo
Method in brief: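 Dog half-life from intravenous cassette dosing, with compounds co-administered IV and plasma sampled for elimination t1/2.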

[2] = Volume of distribution at steady state in iv dosed rat by cassette studies; format: ADME, organism-based; conditions: in vivo, read-out: Vdss
Method in brief: (§1)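 Rat PK from intravenous cassette dosing, in which several compounds are given together in one IV administration, followed by plasma sampling to derive clearance, Vdss and elimination half-life.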

[3] = Clearance in iv dosed rat by cassette studies; format: ADME, organism-based; conditions: in vivo; method in brief: as §1
[4] = Half life in iv dosed rat by cassette studies; format: ADME, organism-based; conditions: in vivo; method in brief: as §1
[5] = AUC (infinity) in Beagle dog at 0.5 mg/kg, iv; format: ADME, organism-based, Canis lupus familiaris; design: time infinity, dose 0.5 mg/kg, route intravenous; conditions: plasma
Method in brief: (§2)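 Single-dose pharmacokinetics in male animals, with rats being Sprague Dawley. IV dosing was 0.5 mg/kg (rat N = 2, dog N = 3). Oral dosing was 3 mg/kg (rat N = 3, dog N = 2). Plasma was sampled to derive Cmax, Tmax, AUCinf, clearance, Vdss and t1/2, and oral bioavailability (F) was calculated from the PO versus IV exposure.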

[6] = Absolute oral bioavailability in Beagle dog at 3 mg/kg; format: ADME, organism-based, Canis lupus familiaris; conditions: in vivo; method in brief: as §2
[7] = Volume of distribution at steady state in Beagle dog at 0.5 mg/kg, iv; format: ADME, organism-based, Canis lupus familiaris; design: dose 0.5 mg/kg, route intravenous; conditions: in vivo, read-out: Vdss; method in brief: as §2
[8] = Cmax in Beagle dog at 3 mg/kg, po; format: ADME, organism-based, Canis lupus familiaris; design: dose 3 mg/kg, route oral; conditions: in vivo; method in brief: as §2
[9] = Cmax in Sprague-Dawley rat at 3 mg/kg, po; format: ADME, organism-based; design: dose 3 mg/kg, route oral; conditions: in vivo; method in brief: as §2
[10] = AUC (infinity) in Sprague-Dawley rat at 0.5 mg/kg, iv; format: ADME, organism-based; design: time infinity, dose 0.5 mg/kg, route intravenous; conditions: plasma; method in brief: as §2
[11] = Half life in Sprague-Dawley rat at 0.5 mg/kg, iv; format: ADME, organism-based; design: dose 0.5 mg/kg, route intravenous; conditions: in vivo; method in brief: as §2
[12] = Tmax in Beagle dog at 3 mg/kg, po; format: ADME, organism-based, Canis lupus familiaris; design: dose 3 mg/kg, route oral; conditions: in vivo; method in brief: as §2
[13] = AUC (infinity) in Beagle dog at 3 mg/kg, po; format: ADME, organism-based, Canis lupus familiaris; design: time infinity, dose 3 mg/kg, route oral; conditions: plasma; method in brief: as §2
[14] = Absolute oral bioavailability in Sprague-Dawley rat at 3 mg/kg; format: ADME, organism-based; conditions: in vivo; method in brief: as §2
[15] = Clearance in Sprague-Dawley rat at 0.5 mg/kg, iv; format: ADME, organism-based; design: dose 0.5 mg/kg, route intravenous; conditions: in vivo; method in brief: as §2
[16] = AUC (infinity) in Sprague-Dawley rat at 3 mg/kg, po; format: ADME, organism-based; design: dose 3 mg/kg, route oral, time infinity; conditions: plasma; method in brief: as §2
[17] = Clearance in Beagle dog at 0.5 mg/kg, iv; format: ADME, organism-based, Canis lupus familiaris; design: dose 0.5 mg/kg, route intravenous; conditions: in vivo; method in brief: as §2
[18] = Tmax in Sprague-Dawley rat at 3 mg/kg, po; format: ADME, organism-based; design: dose 3 mg/kg, route oral; conditions: in vivo; method in brief: as §2
[19] = Half life in Beagle dog at 0.5 mg/kg, iv; format: ADME, organism-based, Canis lupus familiaris; design: dose 0.5 mg/kg, route intravenous; conditions: in vivo; method in brief: as §2
[20] = Volume of distribution at steady state in Sprague-Dawley rat at 0.5 mg/kg, iv; format: ADME, organism-based; design: dose 0.5 mg/kg, route intravenous; conditions: in vivo, read-out: Vdss; method in brief: as §2
[21] = Half life in iv dosed rat by singleton studies; format: ADME, organism-based; conditions: in vivo
Method in brief: (§3)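 Rat PK from intravenous singleton dosing, in which each compound is given alone IV, followed by plasma sampling to derive clearance, Vdss and elimination half-life.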

[22] = Volume of distribution at steady state in iv dosed rat by singleton studies; format: ADME, organism-based; conditions: in vivo, read-out: Vdss; method in brief: as §3
[23] = Clearance in iv dosed rat by singleton studies; format: ADME, organism-based; conditions: in vivo; method in brief: as §3
[24] = Half life in iv dosed dog by singleton studies; format: ADME, organism-based, Canis lupus familiaris; conditions: in vivo
Method in brief: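 Dog half-life from intravenous singleton dosing, with each compound given alone IV and plasma sampled for elimination t1/2.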

| Structure (SMILES) | Vd [2] [L/kg] | clearance [3] [mL/min/kg] | half-life [4] [h] | further results |
| --- | --- | --- | --- | --- |
| O=C(Nc1ccc(-n2ccccc2=O)cn1)[C@H]1C[C@](O)(c2ccc(F)c(F)c2)CN1C(=O)Nc1ccc(Cl)cc1 | 1.6 | 13.1 | 2.1 | half-life [1]: 2.1 h |
| Cc1cccc([C@@]2(O)C[C@H](C(=O)Nc3ccc(-n4ccccc4=O)cn3)N(C(=O)Nc3ccc(Cl)cc3)C2)c1 | 0.438 | 6.78 | 1.4 | – |
| O=C(Nc1ccc(-n2ccccc2=O)cn1)[C@H]1C[C@](O)(c2ccccc2Cl)CN1C(=O)Nc1ccc(Cl)cc1 | 0.923 | 4.16 | 2.9 | half-life [1]: 0.8 h |
| CO[C@@H]1C[C@H](C(=O)Nc2ccc(-n3ccccc3=O)cn2)N(C(=O)Nc2ccc(Cl)cc2)C1 | – | – | 2 | – |
| CCO[C@]1(CC)C[C@H](C(=O)Nc2ccc(-n3ccccc3=O)cc2F)N(C(=O)Nc2ccc(Cl)cc2)C1 | – | – | 1.4 | – |
| Cc1ccccc1[C@@]1(O)C[C@H](C(=O)Nc2ccc(-n3ccccc3=O)cn2)N(C(=O)Nc2ccc(Cl)cc2)C1 | 0.468 | 5.12 | 1.3 | – |
| O=C(Nc1ccc(-n2ccccc2=O)cc1F)[C@H]1C[C@](O)(c2ccccc2)CN1C(=O)Nc1ccc(Cl)cc1 | – | – | – | half-life [21]: 4 h |
| O=C(Nc1ccc(-n2ccccc2=O)cn1)[C@H]1C[C@](O)(c2ccccc2)CN1C(=O)Nc1ccc(Cl)cc1 | – | – | 2.9 | Vd [22]: 1.49 L/kg; half-life [1]: 2.9 h; clearance [23]: 6.73 mL/min/kg |

The next lines start with results.

| Vd [2] [L/kg] | clearance [3] [mL/min/kg] | half-life [4] [h] | Structure (SMILES) | further results |
| --- | --- | --- | --- | --- |
| 0.393 | 2.89 | 1.9 | O=C(Nc1ccc(-n2ccccc2=O)cn1)[C@H]1C[C@](O)(c2ccccc2C(F)(F)F)CN1C(=O)Nc1ccc(Cl)cc1 | half-life [1]: 1 h |
| 1.97 | 9.44 | 1.8 | O=C(Nc1ccc(-n2ccccc2=O)cn1)[C@H]1C[C@](O)(c2ccc(F)cc2)CN1C(=O)Nc1ccc(Cl)cc1 | – |
| 1.81 | 7.64 | 3.3 | O=C(Nc1ccc(-n2ccccc2=O)cn1)[C@H]1C[C@](O)(c2ccc(F)cc2F)CN1C(=O)Nc1ccc(Cl)cc1 | AUC(0-inf) [5]: 4870 ng·h/mL; bioavailability [6]: 24%; Vd [7]: 2 L/kg; Cmax [8]: 397 ng/mL; Cmax [9]: 236 ng/mL; AUC(0-inf) [10]: 978 ng·h/mL; half-life [11]: 3.3 h; Tmax [12]: 2 h; AUC(0-inf) [13]: 6450 ng·h/mL; bioavailability [14]: 19%; clearance [15]: 9.5 mL/min/kg; AUC(0-inf) [16]: 1010 ng·h/mL; clearance [17]: 2.1 mL/min/kg; half-life [1]: 7.3 h; Tmax [18]: 1.7 h; half-life [19]: 12.6 h; Vd [20]: 2.4 L/kg |
| 1.58 | 10.3 | 1.8 | Cc1ccc([C@@]2(O)C[C@H](C(=O)Nc3ccc(-n4ccccc4=O)cn3)N(C(=O)Nc3ccc(Cl)cc3)C2)cc1 | – |
| – | – | 2.4 | CC[C@@]1(O)C[C@H](C(=O)Nc2ccc(-n3ccccc3=O)cc2F)N(C(=O)Nc2ccc(Cl)cc2)C1 | – |
| – | – | 1.6 | Cc1cccn(-c2ccc(NC(=O)[C@H]3C[C@@](C)(O)CN3C(=O)Nc3ccc(Cl)cc3)c(F)c2)c1=O | – |
| – | – | 1.7 | CO[C@]1(C)C[C@H](C(=O)Nc2ccc(-n3ccccc3=O)cc2F)N(C(=O)Nc2ccc(Cl)cc2)C1 | – |
| – | – | 5.2 | CC[C@@]1(O)C[C@H](C(=O)Nc2ccc(-n3cccc(C)c3=O)cc2F)N(C(=O)Nc2ccc(Cl)cc2)C1 | – |
| – | – | 1.7 | CC[C@@]1(OC)C[C@H](C(=O)Nc2ccc(-n3ccccc3=O)cc2F)N(C(=O)Nc2ccc(Cl)cc2)C1 | – |
| – | – | 2.6 | CO[C@@H]1C[C@H](C(=O)Nc2ccc(-n3ccccc3=O)cc2F)N(C(=O)Nc2ccc(Cl)cc2)C1 [ERIBAXABAN] | half-life [24]: 4.9 h; Vd [22]: 1.1 L/kg; half-life [21]: 2 h; clearance [23]: 12 mL/min/kg |
